Results as given in ChEMBL document CHEMBL5149991 (J Med Chem, 2021).

Columns and labels:
[1] = target: Histamine H4 receptor (Homo sapiens, UniProt Q9H3N8)
[2] = target: Histamine H3 receptor (Homo sapiens, UniProt Q9Y5N1); test: Displacement of [3H]UR-PI294 from human histamine H3 receptor stably expressed in baculovirus infected Sf9 cell membrane co-expressing G-alphai2 and G-beta1gamma2 incubated for 60 mins by scintillation counting analysis; type: cell membranes
Method in brief: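 hH3R + Gαi2 + Gβ1γ2 expressed in Sf9 membranes. […] Mean ± SEM from N independent experiments in triplicate.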

[3] = target: Histamine H2 receptor (Cavia porcellus, UniProt P47747); test: Agonist activity at histamine H2 receptor in spontaneous beating guinea pig right atrium assessed as increase in heart beat; type: functional, tissue-based, Right cardiac atrium
Histamine H2 receptor, sequence (P47747 whole entry): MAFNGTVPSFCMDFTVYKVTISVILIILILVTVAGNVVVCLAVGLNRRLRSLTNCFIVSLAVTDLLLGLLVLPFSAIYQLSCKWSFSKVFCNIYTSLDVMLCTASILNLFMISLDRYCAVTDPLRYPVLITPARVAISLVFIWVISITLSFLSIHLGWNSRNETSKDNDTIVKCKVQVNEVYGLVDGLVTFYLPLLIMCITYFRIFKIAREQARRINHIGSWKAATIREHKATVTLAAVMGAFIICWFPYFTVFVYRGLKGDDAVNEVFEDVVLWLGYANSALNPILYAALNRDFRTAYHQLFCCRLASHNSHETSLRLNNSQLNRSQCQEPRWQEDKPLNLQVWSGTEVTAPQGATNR

[4] = target: T1, Alpha-2A adrenergic receptor (Homo sapiens, UniProt P08913); test: Displacement of [3H]RX821002 from human alpha-2A adrenergic receptor […] in HEK293T cell membrane incubated for 2 hrs by scintillation counting analysis; type: cell membranes
T1 sequence (P08913 whole entry): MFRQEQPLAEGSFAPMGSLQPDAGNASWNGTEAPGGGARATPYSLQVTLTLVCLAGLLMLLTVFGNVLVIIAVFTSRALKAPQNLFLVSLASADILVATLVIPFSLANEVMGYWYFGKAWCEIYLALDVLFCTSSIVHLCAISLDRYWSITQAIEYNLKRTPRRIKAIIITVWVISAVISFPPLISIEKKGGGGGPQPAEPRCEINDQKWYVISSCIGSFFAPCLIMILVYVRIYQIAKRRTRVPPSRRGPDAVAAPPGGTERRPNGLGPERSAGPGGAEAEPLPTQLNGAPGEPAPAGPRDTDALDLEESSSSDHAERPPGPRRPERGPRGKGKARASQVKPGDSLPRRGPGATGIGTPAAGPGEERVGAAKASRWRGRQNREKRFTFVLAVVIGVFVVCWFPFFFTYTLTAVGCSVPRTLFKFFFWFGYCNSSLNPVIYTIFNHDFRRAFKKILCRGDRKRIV
Method in brief: (§1)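 Transiently transfected HEK293T membranes in 50 mM Tris, pH 7.4. α2A: 10 μg/well, 0.5 nM [3H]RX821002, nonspecific with 10 μM RX821002. μOR: 6 μg/well, 0.3 nM [3H]diprenorphine, nonspecific with 10 μM naloxone. Ki from IC50 by Cheng–Prusoff.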

[5] = target: Histamine H1 receptor (Homo sapiens, UniProt P35367)
Histamine H1 receptor, sequence (P35367 whole entry): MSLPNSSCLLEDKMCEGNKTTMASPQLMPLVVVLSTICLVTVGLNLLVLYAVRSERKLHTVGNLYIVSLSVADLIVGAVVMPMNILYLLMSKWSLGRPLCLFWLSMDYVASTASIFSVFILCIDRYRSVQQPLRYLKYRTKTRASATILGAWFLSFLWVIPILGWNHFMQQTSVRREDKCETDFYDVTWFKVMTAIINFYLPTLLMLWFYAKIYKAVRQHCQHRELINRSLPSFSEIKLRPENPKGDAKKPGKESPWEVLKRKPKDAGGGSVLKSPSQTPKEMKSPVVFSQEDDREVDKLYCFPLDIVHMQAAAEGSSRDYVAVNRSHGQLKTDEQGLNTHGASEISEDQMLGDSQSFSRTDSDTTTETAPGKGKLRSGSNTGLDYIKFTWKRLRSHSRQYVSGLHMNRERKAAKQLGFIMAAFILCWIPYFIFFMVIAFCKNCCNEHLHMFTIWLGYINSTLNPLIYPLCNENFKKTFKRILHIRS

[6] = target: T2, Alpha-1A adrenergic receptor (Homo sapiens, UniProt P35348); test: Displacement of [3H]prazosin from human alpha-1A adrenergic receptor stably expressed in HEK293T cell membrane incubated for 2 hrs by scintillation counting analysis; type: cell membranes
T2 sequence (P35348 whole entry): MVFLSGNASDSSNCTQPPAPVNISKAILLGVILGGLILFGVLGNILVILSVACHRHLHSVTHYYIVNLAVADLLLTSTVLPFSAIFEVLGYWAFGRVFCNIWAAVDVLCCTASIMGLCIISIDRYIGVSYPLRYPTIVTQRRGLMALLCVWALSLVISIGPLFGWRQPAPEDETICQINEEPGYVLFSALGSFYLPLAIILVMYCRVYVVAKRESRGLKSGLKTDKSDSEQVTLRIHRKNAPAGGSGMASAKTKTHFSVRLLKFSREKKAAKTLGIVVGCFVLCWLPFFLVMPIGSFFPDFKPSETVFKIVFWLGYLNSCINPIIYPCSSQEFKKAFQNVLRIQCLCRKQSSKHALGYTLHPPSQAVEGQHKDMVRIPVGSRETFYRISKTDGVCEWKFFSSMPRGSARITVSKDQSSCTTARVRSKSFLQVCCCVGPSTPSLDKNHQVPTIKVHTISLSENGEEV

[7] = target: T3, Muscarinic acetylcholine receptor M4 (Homo sapiens, UniProt P08173); test: Displacement of [3H]N-methylscopolamine from human muscarinic acetylcholine M4 receptor stably expressed in CHO cells by radioligand competition binding based analysis; type: cell-based
T3 sequence (P08173 whole entry): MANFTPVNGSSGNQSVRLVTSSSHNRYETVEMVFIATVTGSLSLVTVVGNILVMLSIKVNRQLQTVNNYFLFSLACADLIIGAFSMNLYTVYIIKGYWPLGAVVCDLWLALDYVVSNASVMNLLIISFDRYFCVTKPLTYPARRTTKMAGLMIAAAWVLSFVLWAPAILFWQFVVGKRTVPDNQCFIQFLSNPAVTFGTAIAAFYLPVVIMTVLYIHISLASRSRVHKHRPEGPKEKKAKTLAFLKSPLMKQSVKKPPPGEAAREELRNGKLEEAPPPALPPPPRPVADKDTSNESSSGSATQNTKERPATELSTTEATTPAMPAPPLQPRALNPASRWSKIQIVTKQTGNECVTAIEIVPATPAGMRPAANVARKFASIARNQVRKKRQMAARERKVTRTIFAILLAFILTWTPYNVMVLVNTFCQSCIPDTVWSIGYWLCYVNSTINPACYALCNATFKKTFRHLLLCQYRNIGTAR
Method in brief: (§2)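 Whole CHO cells stably expressing hM1–hM5, competed against [3H]N-methylscopolamine. Kd/applied concentrations in nM: M1 0.17/0.2, M2 0.10/0.2, M3 0.12/0.2, M4 0.052/0.1, M5 0.20/0.3.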

[8] = target: Mu-type opioid receptor (Homo sapiens, UniProt P35372); test: Displacement of [3H]diprenorphine from human mu-opioid receptor […] in HEK293T cell membrane incubated for 2 hrs by scintillation counting analysis; type: cell membranes
Mu-type opioid receptor, sequence (P35372 whole entry): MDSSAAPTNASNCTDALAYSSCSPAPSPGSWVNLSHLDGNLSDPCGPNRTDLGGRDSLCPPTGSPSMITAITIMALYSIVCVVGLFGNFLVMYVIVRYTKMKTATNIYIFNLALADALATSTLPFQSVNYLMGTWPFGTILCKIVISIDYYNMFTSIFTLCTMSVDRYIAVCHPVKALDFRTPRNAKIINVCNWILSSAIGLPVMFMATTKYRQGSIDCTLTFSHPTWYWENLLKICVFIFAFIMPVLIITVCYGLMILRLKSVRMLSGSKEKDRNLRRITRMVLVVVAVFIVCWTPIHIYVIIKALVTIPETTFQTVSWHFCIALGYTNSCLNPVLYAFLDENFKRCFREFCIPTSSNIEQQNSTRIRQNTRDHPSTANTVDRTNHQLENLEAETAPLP
Method in brief: as §1

[9] = target: T4, Muscarinic acetylcholine receptor M2 (Homo sapiens, UniProt P08172); test: Displacement of [3H]N-methylscopolamine from human muscarinic acetylcholine M2 receptor stably expressed in CHO cells by radioligand competition binding based analysis; type: cell-based
T4 sequence (P08172 whole entry): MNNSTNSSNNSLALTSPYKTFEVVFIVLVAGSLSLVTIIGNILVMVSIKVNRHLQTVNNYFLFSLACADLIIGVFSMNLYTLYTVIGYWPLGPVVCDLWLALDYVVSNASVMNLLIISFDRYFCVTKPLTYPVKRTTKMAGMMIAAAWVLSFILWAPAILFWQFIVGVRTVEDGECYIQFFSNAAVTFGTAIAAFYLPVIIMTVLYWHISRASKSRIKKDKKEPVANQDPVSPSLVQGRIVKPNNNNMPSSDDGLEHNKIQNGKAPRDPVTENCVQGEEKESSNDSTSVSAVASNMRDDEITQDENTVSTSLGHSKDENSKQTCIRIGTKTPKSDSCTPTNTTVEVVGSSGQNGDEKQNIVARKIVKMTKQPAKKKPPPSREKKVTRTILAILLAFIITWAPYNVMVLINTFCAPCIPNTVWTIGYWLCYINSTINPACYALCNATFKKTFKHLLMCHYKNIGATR
Method in brief: as §2

Histamine H4 receptor, sequence (Q9H3N8 whole entry): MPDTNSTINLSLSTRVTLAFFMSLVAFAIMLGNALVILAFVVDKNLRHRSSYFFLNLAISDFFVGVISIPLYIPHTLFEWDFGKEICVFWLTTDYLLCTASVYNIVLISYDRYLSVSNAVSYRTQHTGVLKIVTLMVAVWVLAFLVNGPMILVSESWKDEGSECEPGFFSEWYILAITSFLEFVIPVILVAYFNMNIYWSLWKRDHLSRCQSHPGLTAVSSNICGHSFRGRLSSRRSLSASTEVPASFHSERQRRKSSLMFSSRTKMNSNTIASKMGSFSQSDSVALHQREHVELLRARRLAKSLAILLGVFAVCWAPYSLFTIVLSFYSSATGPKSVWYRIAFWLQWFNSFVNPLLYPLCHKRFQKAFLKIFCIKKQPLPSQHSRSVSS
Histamine H3 receptor, sequence (Q9Y5N1 whole entry): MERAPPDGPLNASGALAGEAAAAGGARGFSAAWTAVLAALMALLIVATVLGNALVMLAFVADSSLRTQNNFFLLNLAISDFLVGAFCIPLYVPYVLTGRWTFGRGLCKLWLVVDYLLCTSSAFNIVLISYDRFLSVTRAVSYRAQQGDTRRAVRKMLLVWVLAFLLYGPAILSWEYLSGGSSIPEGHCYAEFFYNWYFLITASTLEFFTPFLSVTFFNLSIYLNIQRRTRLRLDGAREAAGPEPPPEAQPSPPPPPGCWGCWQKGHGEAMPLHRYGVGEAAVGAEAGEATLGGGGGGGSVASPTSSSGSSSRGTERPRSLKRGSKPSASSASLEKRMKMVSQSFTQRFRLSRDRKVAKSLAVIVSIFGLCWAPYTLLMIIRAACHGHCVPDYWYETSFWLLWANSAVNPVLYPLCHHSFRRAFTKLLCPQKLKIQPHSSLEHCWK

SMILES	Kd [1] [nM]	Ki [1] [nM]	Ki [2] [nM]	EC50 [3] [nM]	Kd [4] [nM]	pKi [4]	Kd [5] [nM]	Ki [5] [nM]	Kd [6] [nM]	pKi [6]	Kd [7] [nM]	pKi [7]	Kd [8] [nM]	pKi [8]	Kd [9] [nM]	Ki [9] [nM]
N/C(=N\C(=O)NCc1ccccc1)NCCCc1nnc(N)s1	16	> 10000	> 10000	1.32	0.6	5.9	4.5	5370	0.25	6.07	0.052	> 5.5	0.09	5.4	0.1	–
C[C@@H](NC(=O)/N=C(\N)NCCCc1ncn[nH]1)c1ccccc1	16	> 10000	> 10000	38	0.6	6.07	4.5	7940	0.25	5.72	0.052	> 5	0.09	4.76	0.1	> 10000
CCCCCNC(=O)/N=C(\N)NCCCc1sc(N)nc1C	–	–	–	–	0.6	6.05	–	–	0.25	5.69	0.052	< 5	0.09	5.99	0.1	> 10000
CCCCCNC(=O)/N=C(\N)NCCCc1nnc(N)s1.O=C(O)C(F)(F)F.O=C(O)C(F)(F)F	16	> 10000	> 10000	5.62	0.6	5.31	4.5	6460	0.25	5.45	0.052	< 5	0.09	5.47	0.1	–
